# Test results from article PMC9876410 (Acta Pharmacologica Sinica, 2023).
# Entries after “also recorded” stand apart in the source; their conditions may differ.
# Key:
# [1] = target: T1, NQO1 (Homo sapiens, UniProt P15559); assay: Comprehensive 2D NQO1 biochromatography retention; format: binding; settings: 2D NQO1 column/C18 column/TOFMS
# [2] = system: L02; assay: Cell proliferation assay; format: cell-based, human
# How it was run: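 CCK-8 proliferation in L02 cells (DMEM, 10% FBS, 37 °C, 5% CO₂). Cells were plated overnight in 96-well plates, then given AAI (dissolved in 1% NaHCO₃) and/or SFII (dissolved in DMSO). At 0, 24 and 48 h, medium was swapped for CCK-8 reagent, incubated 2 h at 37 °C, and absorbance was read at 450 nm.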
# [3] = system: HK-2; assay: Cell proliferation assay; format: cell-based, human
# How it was run: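 HK-2 cells were kept in DMEM/F12 with 10% FBS and 1% antibiotic-antimycotic at 37 °C, 5% CO₂. They were seeded in 96-well plates overnight, then treated with AAI (in 1% NaHCO₃) and SFII (in DMSO) for 48 h. Medium was replaced with CCK-8 reagent for 2 h at 37 °C, and absorbance was read at 450 nm.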
# [4] = system: L02; format: cell-based, human
# [5] = system: HK-2; format: cell-based, human
# [6] = system: C57BL/6 adult mice; assay: AAI-induced acute renal injury model in adult mice; format: in vivo
# How it was run: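 Male C57BL/6 mice aged 8 weeks received AAI 5 mg/kg i.p. for three consecutive days, with NaHCO₃ as the vehicle control. SFII 30 or 60 mg/kg was given by oral gavage 12 h before AAI and at each injection. Mice were killed 3 days after the first AAI dose. Blood creatinine was measured. Kidney sections were stained with Sirius red (37 °C, 30 min), and the stained fibrotic area was calculated.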
# [7] = system: C57BL/6 adult mice; assay: AAI-induced renal fibrosis model in adult mice; format: in vivo
# How it was run: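 Renal fibrosis model in 8-week-old male C57BL/6 mice. A single AAI injection (10 mg/kg i.p.) was given; controls received NaHCO₃. SFII (30 or 60 mg/kg) was gavaged 12 h before AAI and then daily for 3 days; AAI-only mice received olive oil by the same schedule. Animals were killed 14 days after AAI, with body weight monitored.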
# [8] = system: liver of adult and infant mice; assay: DNA damage in liver of adult and infant mice; format: in vivo; settings: AAI 20 mg/kg, 24 h
# How it was run: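 Adult mice and 14-day-old infant mice were injected with PBS (negative control), diethylnitrosamine (positive control) or AAI 20 mg/kg, and killed after 24 h. Liver protein was extracted in lysis buffer and quantified by BCA. Proteins were separated by SDS-PAGE, transferred to nitrocellulose and imaged on an infrared scanner for DNA-damage markers.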
# [9] = Blood coagulation assay; format: in vivo; settings: C57BL/6 adult mice, 6 mg/kg orally, 24 h
# How it was run: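 Adult C57BL/6 mice (4 per group) received test compound orally at 6 mg/kg and were killed 24 h later. Blood was analysed for activated partial thromboplastin time, prothrombin time and thrombin time.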
# [10] = target: T1, NQO1; assay: NQO1 enzyme activity test; format: biochemical
# [11] = target: T1, NQO1; assay: Surface plasmon resonance; format: binding
# [12] = target: T1, NQO1; assay: NQO1 activity assay in HK-2 cells; format: cell-based; settings: HK-2, 5 μM, 8 h, vs control group
# How it was run: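 HK-2 cells (DMEM/F12, 10% FBS, 37 °C, 5% CO₂) were treated with test compound at 5 μM for 8 h before protein extraction. NQO1 activity was measured with a commercial NQO1 activity kit, reading absorbance at 440 nm on a microplate reader.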
# [13] = target: T1, NQO1; assay: NQO1 activity assay in L02 cells; format: cell-based; settings: 8 h
# How it was run: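 An NQO1-knockdown L02 line was made by infecting cells at 50% density with concentrated shNQO1 or shNC lentivirus plus polybrene for 10 h, then selecting with puromycin (2 μg/mL) for 48 h. Knockdown was verified by qRT-PCR and Western blot. NQO1 activity was measured with a commercial kit, reading absorbance at 440 nm.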
# [14] = system: L02; assay: ALT and AST in culture medium of L02; format: cell-based, human; settings: AAI (20 or 50 μM) with SFII (5 or 10 μM), 24 h, vs AAI alone
# How it was run: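 L02 cells were grown in DMEM with 10% FBS and 1% antibiotic-antimycotic at 37 °C, 5% CO₂. Cells were exposed to AAI (20 or 50 μM) with or without SFII (5 or 10 μM) for 24 h. Culture medium was then collected, and ALT and AST were measured with clinical aminotransferase test kits.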
# [15] = system: L02; assay: Flow cytometry analysis of apoptosis in L02; format: cell-based, human
# How it was run: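 L02 cells were plated in 6-well plates overnight, then treated with AAI (20 or 50 μM) with or without SFII (5 or 10 μM) for 24 h. Cells were trypsinised, spun at 1000 rpm for 3 min, washed in PBS, and stained with Annexin V-FITC or -APC plus PI for 20 min at room temperature in the dark. Flow cytometry counted Annexin V⁺/PI⁺ and Annexin V⁺/PI⁻ cells as apoptotic.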
# [16] = system: HK-2; assay: Flow cytometry analysis of apoptosis in HK-2; format: cell-based, human; settings: AAI with SFII (10 or 20 μM), 24 h
# [17] = system: L02; assay: qRT-PCR of apoptotic-related genes in L02; format: cell-based, human; settings: AAI (20 or 50 μM) with SFII, 24 h
# [18] = system: HK-2; assay: qRT-PCR of apoptosis-related genes in HK-2; format: cell-based, human; settings: AAI with SFII, 24 h
# How it was run: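 HK-2 cells (DMEM/F12, 10% FBS, 1% antibiotic-antimycotic, 37 °C, 5% CO₂) were treated with AAI, SFII, or both for 24 h. Expression of apoptosis-related genes was then measured by qRT-PCR.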
# [19] = target: NQO1 (Mus musculus, UniProt Q64669); assay: NQO1 activity in kidney and liver tissues of mice; format: in vivo; settings: adult mice, SFII 30, 60 mg/kg orally, 2.5 h
# Chain of NQO1 (Mus musculus, UniProt Q64669) (Q64669 2-274 limits assumed): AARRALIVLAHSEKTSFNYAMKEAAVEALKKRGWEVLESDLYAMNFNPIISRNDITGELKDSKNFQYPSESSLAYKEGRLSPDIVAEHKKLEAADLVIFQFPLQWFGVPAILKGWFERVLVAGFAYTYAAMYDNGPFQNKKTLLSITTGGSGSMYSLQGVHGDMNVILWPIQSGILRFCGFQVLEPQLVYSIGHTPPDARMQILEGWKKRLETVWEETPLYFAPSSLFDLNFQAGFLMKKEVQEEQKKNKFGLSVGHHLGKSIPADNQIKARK
# How it was run: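 NQO1 activity in mouse kidney and liver samples was measured with a commercial NQO1 activity assay kit. Sample and reaction buffer were mixed in 96-well plates, and absorbance was read at 440 nm.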
# [20] = system: infant mice; assay: Infant mice acute injury model; format: in vivo
# How it was run: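 Male infant mice on postnatal day 14 were injected with NaHCO₃ or AAI. SFII 10 mg/kg was given 12 h before AAI; control groups were pretreated with olive oil 12 h before injection. Mice were killed 24 h after AAI. Liver and kidney were analysed by Western blot. For TUNEL, sections were quenched with 0.3% H₂O₂ (30 min, room temperature), incubated with TUNEL mix for 2 h at 37 °C in the dark, then streptavidin-HRP for 30 min at 37 °C. Apoptotic cell percentage was calculated.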
# [21] = system: infant mice; assay: AAI-induced liver cancer model in infant mice; format: in vivo
# [22] = adult mice renal fibrosis model
# T1 sequence (P15559 whole entry): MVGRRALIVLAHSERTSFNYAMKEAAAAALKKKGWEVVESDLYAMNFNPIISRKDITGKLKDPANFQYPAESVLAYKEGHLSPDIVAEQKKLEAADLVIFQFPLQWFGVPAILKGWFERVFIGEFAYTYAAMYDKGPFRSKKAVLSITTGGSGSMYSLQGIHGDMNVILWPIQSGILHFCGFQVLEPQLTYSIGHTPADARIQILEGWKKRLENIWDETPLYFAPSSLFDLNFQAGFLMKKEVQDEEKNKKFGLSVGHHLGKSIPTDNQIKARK
structure (smiles),measurement,setting,value
"C[C@@H]1C[C@H]2[C@@H]3CCC4=CC(=O)C=C[C@]4(C)[C@@]3(F)[C@@H](O)C[C@]2(C)[C@@]1(O)C(=O)CO [dexamethasone, reference compound]",retention on NQO1 biochromatography,[1],no retention
COc1cc(O)c2c(=O)cc(-c3ccccc3)oc2c1 [tectochrysin],retention on NQO1 biochromatography,[1],retention behaviors
"COc1cccc2c1cc([N+](=O)[O-])c1c(C(=O)O)cc3c(c12)OCO3 [AAI, Aristolochic acid I, reference compound]",anti-proliferative effect in L02,"[2]; AAI 0, 5, 10, 20, 50, or 100 μM, 48 h",gradually intensified
same,AAI-induced proliferation inhibition in HK-2,"[3]; different doses of AAI, compared with L02",better tolerance
same,γ-H2AX expression (DNA damage) in L02,[4]; AAI 20 μM,considerable increase
same,expression of γ-H2AX in HK-2,"[5]; AAI dose gradient, particularly at 100 μM",increase
same,"elevation of blood CRE, fold change","[6]; adult mice, AAI 5 mg/kg i.p. for 3 days, AAI alone",over 1.5
same,"body weight, AAI",[7]; [22],intensive weight loss
same,DNA damage in the liver of adult mice,[8],scarcely caused DNA damage
same,γ-H2AX in the liver of infant mice,[8]; age 14 days,upregulation of γ-H2AX
"O=c1oc2ccccc2c(O)c1Cc1c(O)c2ccccc2oc1=O [dicoumarol, reference compound]",activated partial thromboplastin time (APTT),[9],significantly elevate
same,prothrombin time (PT),[9],significantly elevate
same,thrombin time (TT),[9],significantly elevate
COc1c(O)cc2oc(-c3ccccc3)cc(=O)c2c1O [oroxylin A],IC50,[10],930 nM
same,Kd,[11],873 nM
same,retention on NQO1 biochromatography,[1],retention behaviors
same,activated partial thromboplastin time (APTT),[9],not significantly altered
same,prothrombin time (PT),[9],not significantly altered
same,thrombin time (TT),[9],not significantly altered
same,inhibition of NQO1 activity in HK-2,[12],did not notably inhibit
COc1c(O)cc(O)c2c(=O)cc(-c3ccccc3)oc12 [wogonin],IC50,[10],10100 nM
same,retention on NQO1 biochromatography,[1],retention behaviors
"COc1cccc(O)c1-c1cc(=O)c2c(O)c(OC)c(OC)c(OC)c2o1 [SFII, skullcapflavone II]",IC50,[10],2870 nM
same,Kd,[11],4200 nM
same,retention on NQO1 biochromatography,[1],retention behaviors
same,activated partial thromboplastin time (APTT),[9]; 6 mg/kg,not significantly altered; also recorded: barely prolonged
same,prothrombin time (PT),[9]; 6 mg/kg,not significantly altered; also recorded: barely prolonged
same,thrombin time (TT),[9]; 6 mg/kg,not significantly altered; also recorded: barely prolonged
same,inhibitory capability to NQO1 activity in L02,"[13]; L02, 5 μM",significantly higher than oroxylin A
same,NQO1 activity of shNQO1-L02,"[13]; NQO1 knockdown L02, SFII 5 μM",further reduced
same,inhibition of NQO1 activity in HK-2,[12],more efficient NQO1 inhibitory effect
same,inhibitory effect of AAI on cell proliferation in L02,"[2]; AAI 20 μM + SFII 5 or 10 μM, 48 h, vs AAI alone",significantly relieved
same,"cell proliferation of L02, SFII alone",[2]; SFII alone,barely affected
same,AAI-induced inhibition of cell proliferation in HK-2,"[3]; AAI 100 μM with SFII, 48 h",partially alleviated
same,ALT level in culture supernatant of L02,[14],decreased
same,AST level in culture supernatant of L02,[14],decreased
same,percentage of apoptotic cells in L02,"[15]; AAI (20 μM, 50 μM) with SFII (5 or 10 μM), 24 h, vs AAI alone",significantly decreased
same,"apoptosis of L02, SFII alone",[15]; SFII treatment alone,did not affect
same,percentage of apoptotic cells in HK-2,[16],reduced the percentage of apoptotic cells in HK-2 in a dose-dependent manner
same,"expression of P53, cleaved caspase-3, cleaved-PARP-1 and γ-H2AX in L02","[4]; AAI (20 or 50 μM) with SFII, 24 h",efficaciously decrease
same,expression of γ-H2AX and downstream pro-apoptotic signaling in HK-2,"[5]; AAI with SFII, 24 h",significantly decrease
same,"mRNA levels of BAX, NOXA, PUMA, and BAK in L02",[17],significantly downregulate
same,"expression of apoptosis-related genes BAX, NOXA, PUMA, and BAK in HK-2",[18],downregulated
same,NQO1 enzyme activity in kidney and liver in vivo,[19],good inhibitory effect
same,"expressions of γ-H2AX, P53, cleaved-caspase-3, and cleaved-PARP-1 protein in kidney",[6]; SFII 30 or 60 mg/kg oral + AAI 5 mg/kg,downregulated
same,blood CRE,"[6]; SFII 30 or 60 mg/kg oral + AAI 5 mg/kg, 3 days, vs AAI alone",significantly declined
same,fibrosis area of kidney (Sirius red staining),"[6]; SFII 30 or 60 mg/kg oral + AAI 5 mg/kg, vs AAI alone, dose-dependent",significantly limited
same,renal histology (H&E and Sirius red staining),"[7]; SFII 30 or 60 mg/kg gavage + single AAI 10 mg/kg i.p., day 14",effectively relieved renal tubular atrophy and interstitial fibrosis
same,"body weight, mice pretreated with SFII",[7]; [22],no significant change
same,expression of DNA damage and apoptosis-related proteins in liver and kidney,"[20]; SFII 10 mg/kg 12 h before AAI 20 mg/kg, 24 h",significantly decreased
same,cell apoptosis and interstitial fibrosis in kidney,[20]; SFII 10 mg/kg pre-treated + AAI 20 mg/kg,reduced cell apoptosis as well as interstitial fibrosis
same,proportion of apoptotic cells in the liver,"[20]; SFII 10 mg/kg pre-treated, vs AAI alone",decreased
same,number of tumors per liver,"[21]; SFII 10, 30 or 60 mg/kg gavage 12 h before AAI 20 mg/kg, 16 weeks, dose-independently",significant decrease
same,kidney fibrosis,"[21]; SFII pretreated, 16 weeks after AAI administration",notably relieved
